Calls of active or inactive are those of the source. No cut-off for these calls is given here.
How the values were obtained:
Mus musculus [1] = assay: Biodistribution in nu/nu mouse at 24 umol/kg, ip followed by irradiation with diode laser light for 1.5 hrs by optical imaging analysis; format: ADME, organism-based; conditions: in vivo, TDE = time-dependent effect
Outline: (§1)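 The FRET probe was formulated as a Tween 80 paste, extracted into 5% dextrose, filtered, and quantified by CMP absorbance. It was given at 24 μmol/kg ip. At 1.5 h the neck region was irradiated with a 690 nm diode laser at 500 mW/cm2. Mice were under 2.5% isoflurane anesthesia, and fluorescence images were taken after 0, 10, 20 and 30 min irradiation.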

Mus musculus [2] = assay: Biodistribution in nu/nu mouse at 24 umol/kg, ip followed by irradiation with diode laser light for 1.5 hrs measured after 10 to 30 mins by optical imaging analysis; format: ADME, organism-based; conditions: in vivo; outline: as §1
MCF7 [3] = assay: Darktoxicity against human MCF7 cells incubated for 24 hrs followed by 30 mins incubation in dark measured after 3 days by MTT assay; format: cell-based
Outline: (§2)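 MCF-7 cells were grown in α-MEM with 10% bovine growth serum, seeded at 5000/well and grown 24 h at 37 °C, 5% CO2. Compounds were diluted from 2 mM DMSO stocks into medium and incubated 24 h. Phototoxicity plates were shaken and irradiated at 690 nm, 5.6 mW/cm2 for 30 min. Dark plates were kept unlit for 30 min. After 3 days, MTT viability was read at A570 minus A650 and expressed as % of untreated.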

MCF7 [4] = assay: Cytotoxicity against human MCF7 cells incubated for 24 hrs followed by irradiated with diode laser light for 30 mins; format: functional, cell-based; conditions: MCF7, light or radiation study; outline: as §2
Tubulin (Homo sapiens) [5] = biological target: T1, Tubulin (Homo sapiens) (UniProt P68371+Q9H4B7+P0DPH7+P68366+Q13509+Q71U36+P04350+Q3ZCM7+P07437+P68363+Q9BQE3+Q6PEY2+Q13885+Q9BVA1+Q9BUF5); assay: Inhibition of tubulin polymerization (unknown origin) at 3 uM after 1 hr by fluorescence plate reader analysis; format: protein-complex assay
Outline: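 Kit-based fluorescence assay: tubulin plus GTP in buffer with test agent at 3 μM final, incubated at 37 °C. Polymerization was monitored kinetically at ex 360/em 450 nm against a vehicle-only control. Inhibition was assessed after 1 h incubation, as mean ± SD of three experiments.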

Tubulin (Homo sapiens) [6] = biological target: T1, Tubulin (Homo sapiens); assay: Inhibition of tubulin polymerization (unknown origin) at 3 uM after 20 mins by fluorescence plate reader analysis; format: protein-complex assay
MCF7 [7] = assay: Ratio of IC50 for darktoxicity against human MCF7 cells to IC50 for cytotoxicity against human MCF7 cells in presence of diode laser light; format: functional
Colon 26 [8] = assay: Antitumor activity against mouse Colon 26 cells allografted in BALB/c mouse at 4 umol/kg, ip qd for 2 days measured 30 mins post irradiation with diode laser light; format: functional, organism-based
Outline: (§3)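 Colon 26 cells (2 × 10^6 in PBS) were implanted sc in the lower back-neck of 4–6-week-old BALB/c mice. Mice were used once tumors reached 3–5 mm diameter. Doses came from DMSO stocks diluted in 1% Tween 80/5% dextrose and filtered, given as 200 μL ip daily on days 0, 1 and 2. After 1.5 h mice were anesthetized (ketamine/xylazine) and tumors irradiated at 690 nm, 200 mW/cm2 for 30 min (360 J/cm2). Tumor volume was lw2/2 by caliper, and body weight was followed. Groups had six mice; control had three.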

Colon 26 (Mus musculus) [9] = assay: Prodrug conversion in mouse Colon 26 cells assessed as death of neighboring cells at 50 nM incubated for 24 hrs followed by irradiation with diode laser light for 15 mins measured after 48 hrs by Calcein AM live cell staining assay; conditions: colon 26, 0.05 µM
Colon 26 [10] = assay: Antitumor activity against mouse Colon 26 cells allografted in BALB/c mouse at 2 umol/kg, ip qd for 2 days measured 30 mins post irradiation with diode laser light; format: functional, organism-based; outline: as §3
Mus musculus [11] = assay: Toxicity in mouse Colon 26 cells allografted BALB/c mouse assessed as change in body weight at 2 to 4 umol/kg, ip qd for 2 days measured 30 mins post irradiation with diode laser light; format: organism-based; conditions: in vivo; outline: as §3
Colon 26 (Mus musculus) [12] = assay: Prodrug conversion in mouse Colon 26 cells assessed as death of neighboring cells at 5 uM incubated for 24 hrs followed by irradiation with diode laser light for 15 mins measured after 48 hrs by Calcein AM live cell staining assay; conditions: colon 26, 5 µM
Tubulin (Homo sapiens) [13] = biological target: T1, Tubulin (Homo sapiens); assay: Inhibition of tubulin polymerization (unknown origin) at 3 uM after 1 hr by fluorescence plate reader analysis

SMILES | IC50 (MCF7 [3]) [nM] | IC50 (MCF7 [4]) [nM] | inhibition (Tubulin (Homo sapiens) [5]) [%] | inhibition (Tubulin (Homo sapiens) [6]) | Ratio IC50 (MCF7 [7]) | other results
CCN(CC)c1ccc2c(-c3ccccc3C(=O)OCN3CCN(/C=C/OC(=O)COc4ccc(-c5c6nc(c(-c7ccccc7)c7ccc(s7)c(-c7ccccc7)c7nc(c(-c8ccccc8)c8ccc5s8)C=C7)C=C6)cc4)CC3)c3ccc(=[N+](CC)CC)cc-3oc2c1.[Cl-] | – | – | – | – | – | Drug uptake (Mus musculus [1]): tde; Drug uptake (Mus musculus [2]): Active
COc1ccc(/C=C\c2cc(OC)c(OC)c(OC)c2)cc1O [COMBRETASTATIN A4] | 9 | – | – | – | – | –
COc1ccc(/C=C\c2cc(OC)c(OC)c(OC)c2)cc1OCCCN1CCN(C(=O)COc2ccc(-c3c4nc(c(-c5ccccc5)c5ccc(s5)c(-c5ccccc5)c5nc(c(-c6ccccc6)c6ccc3s6)C=C5)C=C4)cc2)CC1 | 1800 | 1060 | 9 | inactive | 1.7 | –
COc1ccc(/C=C\c2cc(OC)c(OC)c(OC)c2)cc1OC(=O)/C=C/N1CCC(COC(=O)COc2ccc(-c3c4nc(c(-c5ccccc5)c5ccc(s5)c(-c5ccccc5)c5nc(c(-c6ccccc6)c6ccc3s6)C=C5)C=C4)cc2)CC1 | 164 | 28 | 6 | inactive | 6 | Activity (Colon 26 [8]): Active; Drug metabolism (Colon 26 (Mus musculus) [9]): Active; Activity (Colon 26 [10]): Active; Activity (Mus musculus [11]): Non-toxic
O=C(O)COc1ccc(-c2c3nc(c(-c4ccccc4)c4ccc(s4)c(-c4cccs4)c4nc(c(-c5ccc(OCC(=O)O)cc5)c5ccc2s5)C=C4)C=C3)cc1 | – | – | – | – | – | Drug metabolism (Colon 26 (Mus musculus) [12]): Not Active
CC(=O)O[C@H]1C(=O)[C@@]2(C)[C@H]([C@H](OC(=O)c3ccccc3)[C@]3(O)C[C@H](OC(=O)[C@H](O)[C@@H](NC(=O)c4ccccc4)c4ccccc4)C(C)=C1C3(C)C)[C@]1(OC(C)=O)CO[C@@H]1C[C@@H]2O | – | – | – | – | – | inhibition (Tubulin (Homo sapiens) [13]): Active

From ChEMBL document CHEMBL2375295, “Site-specific and far-red-light-activatable prodrug of combretastatin A-4 using photo-unclick chemistry” (J Med Chem, 2013)
